ChEMBL document CHEMBL1144801, “Synthesis of new benzimidazole linked pyrrolo[2,1-c][1,4]benzodiazepine conjugates with efficient DNA-binding affinity and potent cytotoxicity” (Bioorg Med Chem Lett, 2008)
Active and inactive are the calls of the source. The calls are words filed in the database; no cut-off is given here.

Assays:
DNA = experiment: Binding affinity to calf thymus DNA at 1:5 (compound:DNA) molar ratio in 37degC after 18 hrs by thermal denaturation studies; assay type: nucleic-acid assay; details: Bos taurus
Summary of the method: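 Calf thymus DNA with ligand at a 1:5 ligand:DNA molar ratio in aqueous 10 mM sodium phosphate + 1 mM EDTA, pH 7.00. Mixtures were incubated at 37 °C and read at 0 h and 18 h. The read-out was the shift in helix melting temperature (ΔTm) relative to CT-DNA alone.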

Bacilli = experiment: Inhibition of Bacillus amyloli BamH1 restriction endonuclease-mediated pBR322 cleavage by RED100-restriction endonuclease digestion assay
Summary of the method: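 Plasmid pBR322 exposed to the conjugate, then digested with BamH1 (20 U) for 1 h at 37 °C. Cut and uncut products separated by agarose gel electrophoresis and visualized by ethidium bromide staining under UV. Controls were untreated pBR322 and a complete BamH1 digest.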

HOP-92 = experiment: Cytotoxicity against human HOP92 cells; assay type: functional
A498 = experiment: Cytotoxicity against human A498 cells; assay type: functional
SNB-19 = experiment: Cytotoxicity against human SNB19 cells; assay type: functional
NCI-H522 = experiment: Cytotoxicity against human NCI-H522 cells; assay type: functional
Hs-578T = experiment: Cytotoxicity against human HS578T cells; assay type: functional
CAKI-1 = experiment: Cytotoxicity against human CAKI1 cells; assay type: functional
SK-MEL-28 = experiment: Cytotoxicity against human SKMEL28 cells; assay type: functional
M14 = experiment: Cytotoxicity against human M14 cells; assay type: functional
786-0 = experiment: Cytotoxicity against human 786-0 cells; assay type: functional
K562 = experiment: Cytotoxicity against human K562 cells; assay type: functional
SK-MEL-2 = experiment: Cytotoxicity against human SKMEL2 cells; assay type: functional
MOLT-4 = experiment: Cytotoxicity against human MOLT4 cells; assay type: functional
SN12C = experiment: Cytotoxicity against human SN12C cells; assay type: functional
MDA-MB-231 = experiment: Cytotoxicity against human MDA-MB-231 cells; assay type: functional
HOP-62 = experiment: Cytotoxicity against human HOP62 cells; assay type: functional
OVCAR-3 = experiment: Cytotoxicity against human OVCAR-3 cells; assay type: functional
Malme-3M = experiment: Cytotoxicity against human MALME3M cells; assay type: functional
CCRF-CEM = experiment: Cytotoxicity against human CCRF-CEM cells; assay type: functional
HCT-116 = experiment: Cytotoxicity against human HCT116 cells; assay type: functional
RPMI-8226 = experiment: Cytotoxicity against human RPMI8226 cells; assay type: functional
UACC-257 = experiment: Cytotoxicity against human UACC257 cells; assay type: functional
OVCAR-4 = experiment: Cytotoxicity against human OVCAR4 cells; assay type: functional
MDA-MB-468 = experiment: Cytotoxicity against human MDA-MB-468 cells; assay type: functional
[1] = Cytotoxicity against human OVCAR1 cells; assay type: functional
LOX IMVI = experiment: Cytotoxicity against human LOXIMVI cells; assay type: functional
UACC-62 = experiment: Cytotoxicity against human UACC62 cells; assay type: functional
OVCAR-5 = experiment: Cytotoxicity against human OVCAR5 cells; assay type: functional
NCI-H322M = experiment: Cytotoxicity against human NCI-H322M cells; assay type: functional
TK-10 = experiment: Cytotoxicity against human TK10 cells; assay type: functional
DU-145 = experiment: Cytotoxicity against human DU145 cells; assay type: functional
EKVX = experiment: Cytotoxicity against human EKVX cells; assay type: functional
COLO 205 = experiment: Cytotoxicity against human COLO205 cells; assay type: functional
HCT-15 = experiment: Cytotoxicity against human HCT15 cells; assay type: functional
OVCAR-8 = experiment: Cytotoxicity against human OVCAR8 cells; assay type: functional
NCI-H460 = experiment: Cytotoxicity against human NCI-H460 cells; assay type: functional
ACHN = experiment: Cytotoxicity against human ACHN cells; assay type: functional
KM12 = experiment: Cytotoxicity against human KM12 cells; assay type: functional
SK-OV-3 = experiment: Cytotoxicity against human SKOV3 cells; assay type: functional
SR = experiment: Cytotoxicity against human SR cells; assay type: functional
T47D = experiment: Cytotoxicity against human T47D cells; assay type: functional
SF-268 = experiment: Cytotoxicity against human SF268 cells; assay type: functional
BT-549 = experiment: Cytotoxicity against human BT549 cells; assay type: functional
U-251 = experiment: Cytotoxicity against human U251 cells; assay type: functional
NCI-H226 = experiment: Cytotoxicity against human NCI-H226 cells; assay type: functional
NCI-H23 = experiment: Cytotoxicity against human NCI-H23 cells; assay type: functional
SNB-75 = experiment: Cytotoxicity against human SNB75 cells; assay type: functional
MDA-MB-435 = experiment: Cytotoxicity against human MDA-MB-435 cells; assay type: functional
RXF 393 = experiment: Cytotoxicity against human RXF393 cells; assay type: functional
HT-29 = experiment: Cytotoxicity against human HT29 cells; assay type: functional
NCI/ADR-RES = experiment: Cytotoxicity against human NCI/ADR-RES cells; assay type: functional
UO-31 = experiment: Cytotoxicity against human UO31 cells; assay type: functional
MCF7 = experiment: Cytotoxicity against human MCF7 cells; assay type: functional
A549 = experiment: Cytotoxicity against human A549 cells; assay type: functional
SK-MEL-5 = experiment: Cytotoxicity against human SKMEL5 cells; assay type: functional
[2] = Cytotoxicity against human HL60(TB) cells; assay type: functional, HL-60(TB); details: HL-60
SW-620 = experiment: Cytotoxicity against human SW620 cells; assay type: functional
SF-539 = experiment: Cytotoxicity against human SF539 cells; assay type: functional
HCC 2998 = experiment: Cytotoxicity against human HCC2998 cells; assay type: functional

COc1cc2c(cc1O)N=C[C@@H]1CCCN1C2=O
ΔTm (DNA): 0.7 °C

COc1cc2c(cc1OCCCn1c(-c3ccco3)nc3ccccc31)NC(=O)[C@@H]1CCCN1C2=O
ΔTm (DNA): 0.7 °C

COc1cc2c(cc1OCCCCCn1c(-c3cccs3)nc3ccccc31)N=C[C@@H]1CCCN1C2=O
ΔTm (DNA): 6.1 °C

COc1cc2c(cc1OCCCCn1c(-c3ccco3)nc3ccccc31)N=C[C@@H]1CCCN1C2=O
Activity (Bacilli): inactive | ΔTm (DNA): 0 °C

COc1cc2c(cc1OCCCn1c(-c3ccco3)nc3ccccc31)N=C[C@@H]1CCCN1C2=O
ΔTm (DNA): 6.1 °C

COc1cc2c(cc1OCCCCCn1c(-c3ccco3)nc3ccccc31)N=C[C@@H]1CCCN1C2=O
GI50 (HOP-92): 0.01 µM | GI50 (A498): < 0.01 µM | GI50 (SNB-19): < 0.01 µM | GI50 (NCI-H522): < 0.01 µM | GI50 (Hs-578T): < 0.01 µM | GI50 (CAKI-1): < 0.01 µM | Activity (Bacilli): Active | GI50 (SK-MEL-28): < 0.01 µM | GI50 (M14): < 0.01 µM | GI50 (786-0): < 0.01 µM | GI50 (K562): < 0.01 µM | GI50 (SK-MEL-2): 0.02 µM | GI50 (MOLT-4): < 0.01 µM | GI50 (SN12C): < 0.01 µM | GI50 (MDA-MB-231): 0.01 µM | GI50 (HOP-62): < 0.01 µM | GI50 (OVCAR-3): < 0.01 µM | GI50 (Malme-3M): 0.01 µM | GI50 (CCRF-CEM): < 0.01 µM | GI50 (HCT-116): < 0.01 µM | GI50 (RPMI-8226): < 0.01 µM | GI50 (UACC-257): < 0.01 µM | GI50 (OVCAR-4): < 0.01 µM | GI50 (MDA-MB-468): < 0.01 µM | GI50 [1]: 0.01 µM | GI50 (LOX IMVI): < 0.01 µM | GI50 (UACC-62): < 0.01 µM | GI50 (OVCAR-5): < 0.01 µM | GI50 (NCI-H322M): 0.03 µM | GI50 (TK-10): 0.01 µM | GI50 (DU-145): 0.02 µM | GI50 (EKVX): < 0.01 µM | GI50 (COLO 205): < 0.01 µM | GI50 (HCT-15): 0.02 µM | GI50 (OVCAR-8): < 0.01 µM | GI50 (NCI-H460): < 0.01 µM | GI50 (ACHN): < 0.01 µM | GI50 (KM12): < 0.01 µM | GI50 (SK-OV-3): < 0.01 µM | GI50 (SR): < 0.01 µM | GI50 (T47D): < 0.01 µM | GI50 (SF-268): < 0.01 µM | GI50 (BT-549): < 0.01 µM | GI50 (U-251): < 0.01 µM | GI50 (NCI-H226): < 0.01 µM | GI50 (NCI-H23): < 0.01 µM | GI50 (SNB-75): < 0.01 µM | GI50 (MDA-MB-435): < 0.01 µM | GI50 (RXF 393): < 0.01 µM | GI50 (HT-29): < 0.01 µM | GI50 (NCI/ADR-RES): 0.23 µM | GI50 (UO-31): 0.1 µM | GI50 (MCF7): < 0.01 µM | GI50 (A549): < 0.01 µM | GI50 (SK-MEL-5): < 0.01 µM | GI50 [2]: < 0.01 µM | ΔTm (DNA): 7 °C | GI50 (SW-620): < 0.01 µM | GI50 (SF-539): < 0.01 µM

COc1cc2c(cc1OCCCn1c(-c3cccs3)nc3ccccc31)N=C[C@@H]1CCCN1C2=O
ΔTm (DNA): 5.1 °C

COc1cc2c(cc1OCCCCn1c(-c3cccs3)nc3ccccc31)N=C[C@@H]1CCCN1C2=O
GI50 (HOP-92): 1.33 µM | GI50 (A498): 1.68 µM | GI50 (SNB-19): 1.53 µM | GI50 (NCI-H522): 1.04 µM | GI50 (Hs-578T): 1.7 µM | GI50 (CAKI-1): 0.94 µM | GI50 (SK-MEL-28): 1.53 µM | GI50 (M14): 1.35 µM | GI50 (786-0): 1.71 µM | GI50 (K562): 15.5 µM | GI50 (SK-MEL-2): 1.47 µM | GI50 (MOLT-4): 3.79 µM | GI50 (SN12C): 2.5 µM | GI50 (MDA-MB-231): 1.39 µM | GI50 (OVCAR-3): 1.72 µM | GI50 (Malme-3M): 1.74 µM | GI50 (CCRF-CEM): 0.24 µM | GI50 (HCT-116): 1.75 µM | GI50 (RPMI-8226): 0.31 µM | GI50 (UACC-257): 2.54 µM | GI50 (OVCAR-4): 1.61 µM | GI50 (MDA-MB-468): 0.33 µM | GI50 [1]: 0.75 µM | GI50 (LOX IMVI): 0.78 µM | GI50 (UACC-62): 1.57 µM | GI50 (OVCAR-5): 3.27 µM | GI50 (NCI-H322M): 2.7 µM | GI50 (TK-10): 2.09 µM | GI50 (DU-145): 1.32 µM | GI50 (EKVX): 3.36 µM | GI50 (COLO 205): 1.07 µM | GI50 (HCT-15): 3.19 µM | GI50 (OVCAR-8): 2.58 µM | GI50 (NCI-H460): 1.55 µM | GI50 (ACHN): 2.81 µM | GI50 (KM12): 1.92 µM | GI50 (SK-OV-3): 3.32 µM | GI50 (SR): 0.45 µM | GI50 (T47D): 0.5 µM | GI50 (SF-268): 1.8 µM | GI50 (BT-549): 0.41 µM | GI50 (U-251): 1.77 µM | GI50 (NCI-H226): 2.13 µM | GI50 (NCI-H23): 2.05 µM | GI50 (SNB-75): 1.22 µM | GI50 (MDA-MB-435): 1.39 µM | GI50 (HCC 2998): 2.08 µM | GI50 (RXF 393): 1.34 µM | GI50 (HT-29): 1.97 µM | GI50 (NCI/ADR-RES): 3.24 µM | GI50 (UO-31): 1.23 µM | GI50 (MCF7): 0.66 µM | GI50 (A549): 3.22 µM | GI50 (SK-MEL-5): 1.09 µM | GI50 [2]: 5.18 µM | ΔTm (DNA): 1 °C | GI50 (SW-620): 1.84 µM | GI50 (SF-539): 1.72 µM

COc1cc2c(cc1OCCCCCn1c(-c3cccs3)nc3ccccc31)NC(=O)[C@@H]1CCCN1C2=O
ΔTm (DNA): 0.8 °C
